Broadly, the Ki is the equilibrium dissociation constant of an inhibitor or competing ligand from its target. Read a high Ki as a looser hold on the target. As usually defined, the inhibition is the relative decrease from the control value, in per cent. The low end stands for little suppression, the high end for strong suppression.

Among the data in ChEMBL document CHEMBL1135457 (J Med Chem, 2002) are Ki, Kif and inhibition values, retold here.

One assay concerns the target T1, Androgen receptor (Homo sapiens, UniProt P10275).
T1 sequence (P10275 whole entry): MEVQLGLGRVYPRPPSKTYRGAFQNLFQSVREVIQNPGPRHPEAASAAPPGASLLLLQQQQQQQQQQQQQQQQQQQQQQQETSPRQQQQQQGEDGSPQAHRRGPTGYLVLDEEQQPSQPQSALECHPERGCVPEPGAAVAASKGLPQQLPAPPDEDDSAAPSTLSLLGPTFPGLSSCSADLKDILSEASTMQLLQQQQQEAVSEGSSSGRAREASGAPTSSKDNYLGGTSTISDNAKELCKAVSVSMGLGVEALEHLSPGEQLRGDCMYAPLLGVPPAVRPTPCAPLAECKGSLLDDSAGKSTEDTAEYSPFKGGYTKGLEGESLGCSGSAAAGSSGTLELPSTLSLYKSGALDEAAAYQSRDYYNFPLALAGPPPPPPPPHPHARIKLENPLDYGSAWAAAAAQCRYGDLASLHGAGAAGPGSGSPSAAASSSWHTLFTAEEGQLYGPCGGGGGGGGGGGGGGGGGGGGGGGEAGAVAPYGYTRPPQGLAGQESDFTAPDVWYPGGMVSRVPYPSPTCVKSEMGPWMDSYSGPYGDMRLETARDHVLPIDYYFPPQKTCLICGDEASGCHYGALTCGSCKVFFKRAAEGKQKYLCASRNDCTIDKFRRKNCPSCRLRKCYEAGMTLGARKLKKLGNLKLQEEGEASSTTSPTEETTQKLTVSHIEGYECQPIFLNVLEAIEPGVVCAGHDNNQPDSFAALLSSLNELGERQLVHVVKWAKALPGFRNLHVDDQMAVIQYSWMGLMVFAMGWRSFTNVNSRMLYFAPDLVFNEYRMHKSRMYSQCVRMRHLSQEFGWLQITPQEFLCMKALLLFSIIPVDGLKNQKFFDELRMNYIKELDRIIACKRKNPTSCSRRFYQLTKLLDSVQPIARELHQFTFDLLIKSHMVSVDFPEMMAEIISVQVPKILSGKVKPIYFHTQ
The assay is described as follows: Displacement of [3H]DHT from human Androgen receptor. In short, it runs like this:
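Whole-cell extract of Sf9 cells infected with baculovirus expressing human AR (MOI 2, harvested 48 h), sonicated in pH 7.2 HEPES/molybdate/glycerol buffer. Extract bound to hydroxylapatite with 1 nM [3H]DHT and compound (0.01 nM–30 μM) in triplicate, 1 h, 4 °C. Nonspecific binding from 10 μM unlabeled DHT. Filtration, scintillation counting, sigmoidal IC50, Cheng–Prusoff Ki (Kd 0.4 nM).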
A general note: Loss of bound radioactivity is the signal in a displacement assay; it reports binding, not function.

Assay [1] concerns the target T2, Mineralocorticoid receptor (Homo sapiens) (UniProt P08235).
T2 sequence (whole entry): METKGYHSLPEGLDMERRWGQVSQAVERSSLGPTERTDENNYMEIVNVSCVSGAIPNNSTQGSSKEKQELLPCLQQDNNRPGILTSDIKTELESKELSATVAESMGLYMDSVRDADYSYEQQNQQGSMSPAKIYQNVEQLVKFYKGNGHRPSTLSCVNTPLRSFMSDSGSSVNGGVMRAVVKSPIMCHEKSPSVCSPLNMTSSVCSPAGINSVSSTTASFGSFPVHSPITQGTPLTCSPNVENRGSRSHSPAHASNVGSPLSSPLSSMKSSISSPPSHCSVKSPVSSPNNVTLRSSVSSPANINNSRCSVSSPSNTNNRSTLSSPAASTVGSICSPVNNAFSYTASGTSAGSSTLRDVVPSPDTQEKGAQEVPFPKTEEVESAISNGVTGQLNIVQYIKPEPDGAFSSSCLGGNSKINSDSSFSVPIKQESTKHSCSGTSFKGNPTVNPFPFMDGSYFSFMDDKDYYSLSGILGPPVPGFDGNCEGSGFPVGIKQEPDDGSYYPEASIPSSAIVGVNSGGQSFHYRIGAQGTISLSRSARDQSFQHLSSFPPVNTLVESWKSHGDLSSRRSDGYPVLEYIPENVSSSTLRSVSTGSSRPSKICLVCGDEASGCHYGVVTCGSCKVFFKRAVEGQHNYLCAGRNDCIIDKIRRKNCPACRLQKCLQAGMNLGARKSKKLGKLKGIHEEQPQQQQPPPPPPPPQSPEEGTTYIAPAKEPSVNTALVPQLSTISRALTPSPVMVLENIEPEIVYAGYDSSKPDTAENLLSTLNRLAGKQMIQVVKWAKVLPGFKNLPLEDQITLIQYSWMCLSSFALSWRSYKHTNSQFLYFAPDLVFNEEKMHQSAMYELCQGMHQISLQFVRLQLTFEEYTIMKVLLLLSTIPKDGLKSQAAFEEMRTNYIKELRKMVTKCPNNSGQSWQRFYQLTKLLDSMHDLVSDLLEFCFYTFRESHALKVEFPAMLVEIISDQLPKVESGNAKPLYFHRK

The target of assay [2] is T3, Progesterone receptor (Homo sapiens) (UniProt P06401).
T3 sequence (whole entry): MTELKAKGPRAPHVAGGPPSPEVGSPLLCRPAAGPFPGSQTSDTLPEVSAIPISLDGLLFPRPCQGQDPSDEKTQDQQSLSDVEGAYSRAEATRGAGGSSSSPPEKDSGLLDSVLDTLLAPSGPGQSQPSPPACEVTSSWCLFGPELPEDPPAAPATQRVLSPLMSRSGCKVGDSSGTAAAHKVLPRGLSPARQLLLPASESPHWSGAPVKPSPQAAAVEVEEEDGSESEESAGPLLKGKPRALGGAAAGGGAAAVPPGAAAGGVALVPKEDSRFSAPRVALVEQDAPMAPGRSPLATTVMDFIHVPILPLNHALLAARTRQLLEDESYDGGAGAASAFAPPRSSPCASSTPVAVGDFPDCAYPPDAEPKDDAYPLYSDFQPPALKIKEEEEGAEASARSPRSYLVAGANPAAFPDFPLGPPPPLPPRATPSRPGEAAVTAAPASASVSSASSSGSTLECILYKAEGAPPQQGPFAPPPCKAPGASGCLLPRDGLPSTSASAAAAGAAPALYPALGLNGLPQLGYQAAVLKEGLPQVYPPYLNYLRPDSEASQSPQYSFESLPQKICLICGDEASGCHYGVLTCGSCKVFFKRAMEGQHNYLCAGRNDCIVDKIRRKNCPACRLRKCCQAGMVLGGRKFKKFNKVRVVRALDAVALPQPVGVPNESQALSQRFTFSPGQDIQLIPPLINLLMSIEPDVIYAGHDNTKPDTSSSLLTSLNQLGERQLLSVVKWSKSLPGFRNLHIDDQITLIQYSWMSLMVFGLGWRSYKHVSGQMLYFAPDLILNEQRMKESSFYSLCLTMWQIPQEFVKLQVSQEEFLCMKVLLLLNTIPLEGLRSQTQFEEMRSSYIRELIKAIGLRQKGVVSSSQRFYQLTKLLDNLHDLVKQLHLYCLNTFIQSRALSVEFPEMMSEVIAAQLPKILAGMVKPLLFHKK

The target in assay [3] is T3, Progesterone receptor (Homo sapiens). Nature of the assay: Displacement of 10 nM [3H]dexamethasone from human Progesterone receptor, percent inhibition at 10 uM.

`CC#C[C@@]1(O)CC[C@@]2(Cc3ccccc3)c3ccc(O)cc3CC[C@@H]2C1` had a Ki at Androgen receptor of 0.65 µM. Regarding `O=C1CC[C@@]2(Cc3ccccc3)c3ccc(O)cc3CC[C@@H]2C1`, in assay [1], the Kif is > 1000 nM. As for `Oc1ccc2c(c1)CC[C@@H]1C[C@@](O)(C#CCl)CC[C@@]21Cc1ccccc1`, the Kif in assay [2] is > 1000 nM. On to `CC#C[C@]1(O)CCC2C3CCC4=CC(=O)CC[C@]4(Cc4ccc(C)cc4)C3=CC[C@@]21C` (some centres undefined), for which the inhibition in assay [3] was 30%.
